The source made the active and inactive calls. No cut-off for these calls is given here.
Tests used:
[1] = biological target: Cannabinoid receptor 1 (Homo sapiens) (UniProt P21554); assay: Positive allosteric modulation of CB1 receptor (unknown origin) expressed in HEK293 cell membranes assessed as stimulation of [3H]CP55,940 binding after 60 mins by liquid scintillation counting analysis
How it was run: (§1)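 Nonspecific binding was taken with 1 μM unlabeled CP55,940. Samples were filtered on GF/C and counted by scintillation. Runs were in duplicate, ≥3 experiments. α and KB came from nonlinear regression to the allosteric ternary complex model, with [A] and KA fixed.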

[2] = biological target: Cannabinoid receptor 1 (Homo sapiens) (UniProt P21554); assay: Allosteric modulation of CB1 receptor (unknown origin) expressed in HEK293 cell membranes assessed as stimulation of [3H]CP55,940 binding up to 32 uM after 60 mins by liquid scintillation counting analysis; how it was run: as §1
[3] = biological target: Cannabinoid receptor 1 (Homo sapiens) (UniProt P21554); assay: Antagonist activity CB1 receptor (unknown origin) expressed in HEK293 cell membranes assessed as inhibition of CP55,940-induced [35S]GTPgammaS binding at 10 uM after 60 mins by liquid scintillation counting analysis relative to control; type: functional
How it was run: (§2)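 Wild-type CB1 HEK293 membranes (7.5 μg) were incubated 60 min at 30 °C in 50 mM Tris-HCl pH 7.4, 3 mM MgCl2, 0.2 mM EGTA, 100 mM NaCl, 0.1% BSA, 10 μM GDP and 0.1 nM [35S]GTPγS. CP55,940 was given at ≥9 concentrations (100 pM–100 μM), with or without modulator. Nonspecific binding was taken with 10 μM GTPγS. Samples were filtered and counted by scintillation. Runs were in duplicate, ≥3 experiments.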

[4] = biological target: Cannabinoid receptor 1 (Homo sapiens) (UniProt P21554); assay: Antagonist activity CB1 receptor (unknown origin) expressed in HEK293 cell membranes assessed as inhibition of CP55,940-induced [35S]GTPgammaS binding at 3.2 uM after 60 mins by liquid scintillation counting analysis relative to control; type: functional; how it was run: as §2
[5] = biological target: Cannabinoid receptor 1 (Homo sapiens) (UniProt P21554); assay: Antagonist activity CB1 receptor (unknown origin) expressed in HEK293 cell membranes assessed as inhibition of CP55,940-induced [35S]GTPgammaS binding after 60 mins by liquid scintillation counting analysis; type: functional; how it was run: as §2
[6] = biological target: Cannabinoid receptor 1 (Homo sapiens) (UniProt P21554); assay: Antagonist activity CB1 receptor (unknown origin) expressed in HEK293 cell membranes assessed as inhibition of CP55,940-induced [35S]GTPgammaS binding at 0.1 uM after 60 mins by liquid scintillation counting analysis (reference value: […] +/- […] fmol/mg); type: functional
[7] = biological target: Cannabinoid receptor 1 (Homo sapiens) (UniProt P21554); assay: Antagonist activity CB1 receptor (unknown origin) expressed in HEK293 cell membranes assessed as inhibition of [35S]GTPgammaS binding at 10 uM after 60 mins by liquid scintillation counting analysis; type: functional
How it was run: (§3)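 Basal [35S]GTPγS binding was measured with no orthosteric agonist on wild-type CB1 HEK293 membranes (7.5 μg), 60 min at 30 °C. Buffer was Tris pH 7.4 with MgCl2, EGTA, NaCl and BSA, plus 5 μM GDP and 0.1 nM [35S]GTPγS, and modulator added. Nonspecific binding was taken with 10 μM GTPγS. Mock-transfected membranes gave the non-CB1 binding. Samples were filtered and counted by scintillation. Runs were in duplicate, ≥3 experiments; one-way ANOVA with Bonferroni test was applied.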

[8] = biological target: Cannabinoid receptor 1 (Homo sapiens) (UniProt P21554); assay: Antagonist activity CB1 receptor (unknown origin) expressed in HEK293 cell membranes assessed as inhibition of [35S]GTPgammaS binding after 60 mins by liquid scintillation counting analysis; type: functional; how it was run: as §3
[9] = biological target: Cannabinoid receptor 1 (Homo sapiens) (UniProt P21554); assay: Antagonist activity CB1 receptor (unknown origin) expressed in HEK293 cell membranes assessed as inhibition of CP55,940-induced [35S]GTPgammaS binding at 1 uM after 60 mins by liquid scintillation counting analysis relative to control; type: functional; how it was run: as §2

Sequence of Cannabinoid receptor 1 (Homo sapiens) (P21554 whole entry): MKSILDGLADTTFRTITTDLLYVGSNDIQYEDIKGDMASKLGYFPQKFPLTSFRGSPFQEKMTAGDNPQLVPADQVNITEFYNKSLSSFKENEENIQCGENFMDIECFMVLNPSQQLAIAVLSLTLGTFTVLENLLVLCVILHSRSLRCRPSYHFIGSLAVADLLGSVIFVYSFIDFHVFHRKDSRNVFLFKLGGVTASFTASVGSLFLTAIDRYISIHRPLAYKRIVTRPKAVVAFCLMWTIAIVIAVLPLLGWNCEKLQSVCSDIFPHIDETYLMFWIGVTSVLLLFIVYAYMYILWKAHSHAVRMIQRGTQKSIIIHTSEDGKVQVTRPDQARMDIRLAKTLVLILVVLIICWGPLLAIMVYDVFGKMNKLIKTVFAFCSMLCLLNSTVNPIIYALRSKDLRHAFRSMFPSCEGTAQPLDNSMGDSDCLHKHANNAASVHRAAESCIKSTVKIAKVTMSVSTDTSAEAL

## CCc1c(C(=O)NCCc2ccc(N3CCCCC3)cc2)[nH]c2ccc(Cl)cc12
[1]
  Kb: 217 nM

## CCc1c(C(=O)NCCc2ccc(N(C)C)cc2)oc2ccc(Cl)cc12
[1]
  Kb: 627 nM

## CCc1c(C(=O)NCCc2ccc(N(C)C)cc2)[nH]c2ccc(Cl)cc12
[1]
  Kb: 207 nM

## O=C(NCCc1ccc(N2CCCCC2)cc1)c1cc2cc(Cl)ccc2o1
[2]
  Activity: inactive

## O=C(NCCc1ccc(N2CCCCC2)cc1)c1[nH]c2ccc(Cl)cc2c1-c1ccccc1
[2]
  Activity: inactive

## CN(C)c1ccc(CCNC(=O)c2cc3cc(Cl)ccc3o2)cc1
[2]
  Activity: inactive

## CCCCCc1c(C(=O)NCc2ccc(N3CCCCC3)cc2)[nH]c2ccc(Cl)cc12
[2]
  Activity: inactive

## O=C(NCCc1ccc(N2CCCCC2)cc1)c1[nH]c2ccc(Cl)cc2c1CC1CCCCC1
[1]
  Kb: 2410 nM

## CCCCCc1c(C(=O)NCCc2ccc(Oc3ccccc3)cc2)[nH]c2ccc(Cl)cc12
[1]
  Kb: 2340 nM

## CCc1c(C(=O)NCCc2ccc(N3CCCCC3)cc2)oc2ccc(Cl)cc12
[3]
  inhibition: Active
[4]
  Emax: 59.5 fmol/mg
[1]
  Kb: 2590 nM
[5]
  inhibition: Dose-dependent effect

## CCCCCc1c(C(=O)NCCc2ccc(N3CCOCC3)cc2)[nH]c2ccc(Cl)cc12
[3]
  inhibition: Active
[4]
  Emax: 58.2 fmol/mg
[1]
  Kb: 508 nM
[5]
  inhibition: Dose-dependent effect

## CCCCCCCCCc1c(C(=O)NCCc2ccc(N3CCCCC3)cc2)[nH]c2ccc(Cl)cc12
[3]
  inhibition: Active
[4]
  Emax: 61.4 fmol/mg
[1]
  Kb: 260 nM
[5]
  inhibition: Dose-dependent effect

## CCCCCCCc1c(C(=O)NCCc2ccc(N3CCCCC3)cc2)[nH]c2ccc(Cl)cc12
[1]
  Kb: 651 nM

## CCCCCc1c(C(=O)NC(CO)Cc2ccc(N(C)C)cc2)[nH]c2ccc(Cl)cc12 (stereo not given)
[1]
  Kb: 1020 nM

## O=C(NCCc1ccc(N2CCCCC2)cc1)c1[nH]c2ccc(Cl)cc2c1Cc1ccccc1
[1]
  Kb: 1070 nM

## CCCCCc1c(C(=O)NCCc2ccc(N(C)C)cc2)[nH]c2ccc(Cl)cc12
[6]
  Emax: 53.4 fmol/mg
[7]
  inhibition: Active
[8]
  inhibition: Dose-dependent effect
[1]
  Kb: 167 nM
[5]
  inhibition: Dose-dependent effect
[9]
  Emax: 36 fmol/mg
